Source: ChEMBL document CHEMBL1122377, “Nitrogen bridgehead compounds. 38. New antiallergic 4H-pyrido[1,2-a]pyrimidin-4-ones. 3” (1983)

What was measured:
Rattus norvegicus [1] = assay: Antiallergic activity after iv administration using rat reaginic passive cutaneous anaphylaxis (PCA) test;ins means insoluble.
Rattus norvegicus [2] = assay: Antiallergic activity after intravenous administration using rat reaginic passive cutaneous anaphylaxis (PCA) test.; assay type: functional; details: for ED50: Rattus norvegicus, iv, read-out: ID50 (the source's name)
Summary of the method: (§1)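 Inhibition in the rat reaginic PCA test after dosing; significance of each value judged by Student's t test.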

Rattus norvegicus [3] = assay: Antiallergic activity after iv administration using rat reaginic passive cutaneous anaphylaxis (PCA) test;Compound is toxic at 100 umol/kg.
Rattus norvegicus [4] = assay: Antiallergic activity after os administration using rat reaginic passive cutaneous anaphylaxis (PCA) test.; assay type: functional; details: for ED50: read-out: ID50 (the source's name)
Summary of the method: as §1

Rattus norvegicus [5] = assay: Antiallergic activity after os administration using rat reaginic passive cutaneous anaphylaxis (PCA) test; insignificant activity; per os 10e3 umol/kg exhibited 31% protection; assay type: functional

CC1CCC(Nc2ccccc2)c2ncc(C(=O)O)c(=O)n21 (stereo unspecified)
ID50 (Rattus norvegicus [1]): Insoluble

CC1CC=C(Nc2ccccc2C(=O)O)c2ncc(C(=O)O)c(=O)n21 (stereo unspecified)
ED50 (Rattus norvegicus [2]): 0.66 µmol/kg

Cc1nc2n(c(=O)c1C(=O)O)C(C)CC/C2=N\O (stereo unspecified)
ED50 (Rattus norvegicus [2]): > 100 µmol/kg

CC1CCC(C(=O)N(C)C)c2ncc(C(=O)O)c(=O)n21 (stereo unspecified)
ID50 (Rattus norvegicus [1]): Insoluble

CC1CC=C(Nc2cccc(Br)c2)c2ncc(C(=O)O)c(=O)n21 (stereo unspecified)
ID50 (Rattus norvegicus [3]): 10 µmol/kg

CC1CC=C(Nc2cccc(C(=O)O)c2)c2ncc(C(=O)O)c(=O)n21 (stereo unspecified)
ED50 (Rattus norvegicus [2]): 0.62 µmol/kg | ED50 (Rattus norvegicus [4]): 92.6 µmol/kg

CC1CC=C(Nc2ccc(F)cc2)c2ncc(C(=O)O)c(=O)n21 (stereo unspecified)
ED50 (Rattus norvegicus [2]): 8.6 µmol/kg

CCc1nc2n(c(=O)c1C(=O)O)C(C)CC/C2=N\O (stereo unspecified)
ED50 (Rattus norvegicus [2]): > 100 µmol/kg

CC1CCCc2ncc(C(=O)O)c(=O)n21 (stereo unspecified)
ED50 (Rattus norvegicus [2]): 240 µmol/kg

CC1CC/C(=N\O)c2ncc(C(=O)O)c(=O)n21 (stereo unspecified)
ED50 (Rattus norvegicus [2]): 19.4 µmol/kg

CC1CC=C(Nc2ccc3ccccc3c2)c2ncc(C(=O)O)c(=O)n21 (stereo unspecified)
ED50 (Rattus norvegicus [4]): 30.8 µmol/kg

CC1CC=C(Nc2cccc(I)c2)c2ncc(C(=O)O)c(=O)n21 (stereo unspecified)
ID50 (Rattus norvegicus [3]): 10 µmol/kg

O=C(O)c1cc(=O)c2c(OCC(O)COc3cccc4oc(C(=O)O)cc(=O)c34)cccc2o1 [CROMOLYN SODIUM]
ED50 (Rattus norvegicus [2]): 1 µmol/kg

CC(=O)c1cccc(NC2=CCC(C)n3c2ncc(C(=O)O)c3=O)c1 (stereo unspecified)
ED50 (Rattus norvegicus [2]): 0.36 µmol/kg

CC1CC=C(Nc2ccccc2)c2ncc(C(=O)O)c(=O)n21 (stereo unspecified)
ED50 (Rattus norvegicus [2]): 2.1 µmol/kg

C[C@@H]1CC=C(Nc2ccccc2)c2ncc(C(=O)O)c(=O)n21
ED50 (Rattus norvegicus [2]): 100 µmol/kg

CC1CC/C(=N\N)c2ncc(C(=O)O)c(=O)n21 (stereo unspecified)
ED50 (Rattus norvegicus [2]): 42 µmol/kg

CCOC(=O)c1cnc2n(c1=O)C(C)CCC2C(=O)Nc1ccccc1 (stereo unspecified)
Activity (Rattus norvegicus [5]): 31%

CC1CCC(C(=O)Nc2ccccc2)c2ncc(C(=O)O)c(=O)n21 (stereo unspecified)
ED50 (Rattus norvegicus [2]): 0.56 µmol/kg

CC1CC=C(N(C)c2ccccc2)c2ncc(C(=O)O)c(=O)n21 (stereo unspecified)
ED50 (Rattus norvegicus [2]): > 100 µmol/kg

Cc1ccccc1NC1=CCC(C)n2c1ncc(C(=O)O)c2=O (stereo unspecified)
ED50 (Rattus norvegicus [2]): 5.4 µmol/kg

CC1CC=C(Nc2cccc(F)c2)c2ncc(C(=O)O)c(=O)n21 (stereo unspecified)
ED50 (Rattus norvegicus [2]): 1.4 µmol/kg

CC1CC=C(Nc2ccc(C(=O)O)cc2)c2ncc(C(=O)O)c(=O)n21 (stereo unspecified)
ED50 (Rattus norvegicus [2]): 3.5 µmol/kg | ED50 (Rattus norvegicus [4]): 277 µmol/kg

CC1CCC(=NNc2ccccc2)c2ncc(C(=O)O)c(=O)n21 (stereo in doubt; 2)
ED50 (Rattus norvegicus [2]): 0.6 µmol/kg

CC1CCC(=NNc2ccccc2)c2ncc(C(=O)O)c(=O)n21 (stereo in doubt)
ID50 (Rattus norvegicus [2]): 0.3 µM/kg

CCO/N=C1\CCC(C)n2c1ncc(C(=O)OCC)c2=O (stereo unspecified)
ED50 (Rattus norvegicus [2]): 41.2 µmol/kg

CCOC(=O)c1cnc2n(c1=O)C(C)CC/C2=N\O (stereo unspecified)
ED50 (Rattus norvegicus [2]): 100 µmol/kg

C[C@H]1CC=C(Nc2ccccc2)c2ncc(C(=O)O)c(=O)n21
ED50 (Rattus norvegicus [2]): 1.2 µmol/kg

CC1CC=C(Nc2ccc(O)cc2)c2ncc(C(=O)O)c(=O)n21 (stereo unspecified)
ED50 (Rattus norvegicus [2]): 2.93 µmol/kg | ED50 (Rattus norvegicus [4]): 100 µmol/kg

CC1CCC(/C=N/c2ccccc2)=C2NC=C(C(=O)O)C(=O)N21 (stereo unspecified)
Activity (Rattus norvegicus [4]): 47%

Cc1cccc(NC2=CCC(C)n3c2ncc(C(=O)O)c3=O)c1 (stereo unspecified)
ED50 (Rattus norvegicus [2]): 0.74 µmol/kg

CCO/N=C1\CCC(C)n2c1ncc(C(=O)O)c2=O (stereo unspecified)
ED50 (Rattus norvegicus [2]): 24.3 µmol/kg

CC1CCC(/C(S)=N/c2ccccc2)c2ncc(C(=O)O)c(=O)n21 (stereo unspecified)
ED50 (Rattus norvegicus [2]): 9.1 µmol/kg
